Laboratory results as given in article PMC9134258 (ACS Omega, 2022).
pIC50: −log10 of the molar value. Each block holds one compound with its values, some of them ahead of it.

Key:
[1] = biological target: recombinant ALK kinase domain (aa 1073–1410) (Homo sapiens, UniProt Q9UM73); assay: ELISA-based in vitro kinase assay, recombinant ALK; format: biochemical; conditions: 300 μM ATP
Method in brief: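 Purified recombinant ALK kinase domain (aa 1073–1410), wild type or L1196M, was incubated with test compound and Mg++-ATP, then loaded onto peptide substrate-coated wells. Reaction ran at 30 °C for 20 min. After washing, phosphopeptide was quantified with anti-phosphotyrosine antibody PY20. IC50 came from nonlinear regression of normalized data. Inhibition mode was assessed from dose–response curves at increasing ATP concentrations.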

Ba/F3-parental cells = assay: Parental IL3-dependent Ba/F3 cell proliferation; format: cell-based; conditions: Mus musculus, BaF3, read-out: IC50 Ba/F3-parental
Method in brief: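 Cell growth was read by [3H]-thymidine incorporation across a dose range of test compound. IC50 values come from nonlinear regression curve fitting of normalized data.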

Ba/F3 NPM/ALK cells = assay: Ba/F3 NPM/ALK cell proliferation; format: cell-based; conditions: read-out: IC50 Ba/F3 NPM/ALK
Method in brief: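 Ba/F3 cells stably expressing NPM/ALK variants were made by electroporation, selected with G418 (1 mg/mL), then selected again by IL3 withdrawal. Proliferation was measured by [3H]-thymidine incorporation across a dose range of test compound. IC50 was obtained by nonlinear regression of normalized data.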

recombinant ALK kinase domain (aa 1073–1410), sequence (Q9UM73 1073-1410): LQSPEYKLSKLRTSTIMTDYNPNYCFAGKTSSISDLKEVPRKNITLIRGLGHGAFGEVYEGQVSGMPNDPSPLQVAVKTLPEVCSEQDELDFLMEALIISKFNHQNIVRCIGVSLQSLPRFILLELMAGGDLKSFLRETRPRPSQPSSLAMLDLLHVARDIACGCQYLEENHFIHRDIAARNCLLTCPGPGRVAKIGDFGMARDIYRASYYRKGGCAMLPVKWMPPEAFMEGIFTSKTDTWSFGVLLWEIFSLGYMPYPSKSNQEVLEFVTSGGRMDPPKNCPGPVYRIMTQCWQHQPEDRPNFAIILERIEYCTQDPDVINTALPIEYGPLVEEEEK

IC50 ALK ([1]; Table 2, 2,6-substituted compounds): inactive
Compound: CCCC#Cc1ccc2c(n1)[nH]c1ccccc12 [Compound 34]

IC50 ALK ([1]; Table 3, 3-chloro-6-substituted compounds): inactive
Compound: Clc1cnc2[nH]c3ccc(-c4ccc(N5CCOCC5)cn4)cc3c2c1 [Compound 67]

pIC50 (Ba/F3 NPM/ALK cells): 5.55
Compound: COc1ccc(-c2ccc3[nH]c4ncc(C=Cc5ccccc5)cc4c3c2)cc1 [Compound 102]
pIC50 (Ba/F3-parental cells): < 5.00
